Broadly, the inhibition is the change of the read-out against control, counted positive when it falls.

The source made the active and inactive calls. No cut-off for these calls is given here. Non-standard residues stand in square brackets, D forms with d. Residues, ends and D or L forms follow the SMILES beside them. *: point of attachment. Lys(thiomyristoyl) = CCCCCCCCCCCCCC(=S)NCCCC[C@H](N)C(=O)O; X3 = CN(C)c1ccc(/N=N/c2ccc(CCC(=O)*)cc2)cc1; X4 = CN(C)c1ccc(/N=N/c2ccc(CC(=O)*)cc2)cc1; X2 = CN(C)c1ccc(/N=N/c2ccc(C(=O)*)cc2)cc1; X1 = O=C(Cc1ccc(/N=N/c2ccc(O)cc2)cc1)*

Experimental findings from ChEMBL document CHEMBL4304758, “Development of Peptide-Based Sirtuin Defatty-Acylase Inhibitors Identified by the Fluorescence Probe, SFP3, That Can Efficiently Measure Defatty-Acylase Activity of Sirtuin” (J Med Chem, 2019) are described below.

In experiment [1] the target is T1, NAD-dependent protein deacetylase sirtuin-2 (Homo sapiens) (UniProt Q8IXJ6).
T1 sequence (whole entry): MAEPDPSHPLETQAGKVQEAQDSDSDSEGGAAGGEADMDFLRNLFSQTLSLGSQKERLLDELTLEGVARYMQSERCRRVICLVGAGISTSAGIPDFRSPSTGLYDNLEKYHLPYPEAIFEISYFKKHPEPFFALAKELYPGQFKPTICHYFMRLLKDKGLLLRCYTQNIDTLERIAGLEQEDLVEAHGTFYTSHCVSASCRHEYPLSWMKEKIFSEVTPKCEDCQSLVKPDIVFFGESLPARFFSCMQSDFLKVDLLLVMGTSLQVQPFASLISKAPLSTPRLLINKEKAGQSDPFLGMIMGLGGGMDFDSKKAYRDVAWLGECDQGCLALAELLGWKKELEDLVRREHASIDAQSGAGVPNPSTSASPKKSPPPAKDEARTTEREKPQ
Briefly: Inhibition of recombinant human SIRT2 defatty-acylase activity using SFP3 as substrate measured at 5 mins interval for 60 mins in presence of NAD+ by fluorescence assay.

The subject of the next experiment is HeLa. In words: Cytotoxicity against human HeLa cells assessed as reduction in cell viability at 50 uM measured after 72 hrs by CCK8 assay. It counts as functional, cell-based. In a few lines: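 HeLa cells, 1.0 × 10⁴ per well on PLL-coated plates, grown overnight in DMEM with 10% FBS and penicillin/streptomycin, 37 °C, 5% CO₂. Compounds added in DMEM (2% DMSO stock), range 1.56–50 μM final, for 72 h. CCK-8 reagent then 2 h at 37 °C, absorbance read at 450 nm. DMSO control.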
For orientation: Tetrazolium assays rely on reduction of a dye to a coloured formazan, in cell work by metabolically active cells.

Experiment [2] has as its target T1, NAD-dependent protein deacetylase sirtuin-2 (Homo sapiens). In words: Inhibition of recombinant human SIRT2 demyristoylase activity using H4K16-Myr as substrate measured after 2 hrs in presence of NAD+ by HPLC analysis. In a few lines:
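H4K16-Myr at 100 μM with 500 μM NAD⁺ and 175 nM SIRT2 in Tris-HCl pH 8.0/NaCl/Triton buffer without DTT, 0.5% DMSO, 2 h at 37 °C. Inhibitors at 0.1–10 μM; AGK2 at 50 μM, NAM at 500 μM. Stopped with HCl/MeOH. Demyristoylated H4K16 product measured by HPLC at 280 nm. Percent inhibition, n = 3.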

For experiment [3] the target is unchanged. In words: Non-competitive inhibition of recombinant human SIRT2 defatty-acylase activity at 15 to 30 nM using SFP3 as substrate measured at 1 min interval for 30 mins in presence of varying levels of NAD+ by Michaelis-Menten plot analysis.
Experiment [4] shares this target. In words: Inhibition of recombinant human SIRT2 deacylation activity using H4K16-Ac as substrate measured after 30 mins in presence of NAD+ by HPLC analysis. In a few lines:
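H4K16-Ac peptide at 100 μM with 500 μM NAD⁺ and 175 nM SIRT2 in Tris-HCl pH 8.0/NaCl/Triton buffer lacking DTT, 0.5% DMSO, 30 min at 37 °C. Inhibitors at 0.01–10 μM. Stopped with HCl in MeOH. Deacetylated product quantified by reversed-phase HPLC at 280 nm.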

Experiment [5] concerns the target NAD-dependent protein deacylase sirtuin-6 (Homo sapiens) (UniProt Q8N6T7). Briefly: Inhibition of recombinant human N-terminal polyhis-tagged SIRT6 (1 to 355 residues) defatty-acylase activity expressed in Escherichia coli at 2 uM using SFP3 as substrate measured at 5 mins interval for 60 mins in presence of NAD+ by fluorescence assay relative to control.
Experiment [6] concerns the target T1, NAD-dependent protein deacetylase sirtuin-2 (Homo sapiens). In words: Time-dependent inhibition of recombinant human SIRT2 defatty-acylase activity at 15.6 to 250 nM using SFP3 as substrate measured at 5 mins interval for 60 mins in presence of NAD+ by fluorescence assay.
The target is the same in experiment [7]. In words: Time-dependent inhibition of recombinant human SIRT2 defatty-acylase activity at 62.5 to 1000 nM using SFP3 as substrate measured at 5 mins interval for 60 mins in presence of NAD+ by fluorescence assay.
Experiment [8] has the same target. In words: Inhibition of recombinant human SIRT2 demyristoylase activity at 1 uM using p53(Myr)-AMC as substrate measured after 3 hrs in presence of NAD+ and trypsin by fluorescence assay relative to control.
Experiment [9] addresses T2, NAD-dependent protein deacetylase sirtuin-3, mitochondrial (Homo sapiens) (UniProt Q9NTG7).
T2 sequence (whole entry): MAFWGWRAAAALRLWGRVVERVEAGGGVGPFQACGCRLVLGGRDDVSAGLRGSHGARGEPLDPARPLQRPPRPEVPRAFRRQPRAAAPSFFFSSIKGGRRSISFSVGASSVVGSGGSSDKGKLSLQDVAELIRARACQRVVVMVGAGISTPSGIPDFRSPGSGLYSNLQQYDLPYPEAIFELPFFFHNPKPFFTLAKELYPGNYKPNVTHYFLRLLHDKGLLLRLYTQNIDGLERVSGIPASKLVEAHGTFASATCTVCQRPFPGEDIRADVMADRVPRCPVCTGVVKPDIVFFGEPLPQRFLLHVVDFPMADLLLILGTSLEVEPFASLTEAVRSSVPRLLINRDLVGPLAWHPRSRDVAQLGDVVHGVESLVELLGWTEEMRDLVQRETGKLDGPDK
Briefly: Inhibition of recombinant human SIRT3 (118 to 399 residues) demyristoylase activity expressed in Escherichia coli at 1 uM using p53(Myr)-AMC as substrate measured after 3 hrs in presence of NAD+ and trypsin by fluorescence assay relative to control. In a few lines:
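SIRT3 at 120 nM with 50 μM p53(Myr)-AMC and 500 μM NAD⁺ in Tris-HCl pH 8.0/NaCl/DTT/Triton buffer, 0.5% DMSO, 3 h at room temperature. Trypsin (100 nM) plus nicotinamide (1 mM) then added. Fluorescence Ex 355/Em 460 nm every 5 min for 20 min at 37 °C. n = 3.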

Experiment [10] has as its target T3, NAD-dependent protein deacetylase sirtuin-1 (Homo sapiens) (UniProt Q96EB6).
T3 sequence (whole entry): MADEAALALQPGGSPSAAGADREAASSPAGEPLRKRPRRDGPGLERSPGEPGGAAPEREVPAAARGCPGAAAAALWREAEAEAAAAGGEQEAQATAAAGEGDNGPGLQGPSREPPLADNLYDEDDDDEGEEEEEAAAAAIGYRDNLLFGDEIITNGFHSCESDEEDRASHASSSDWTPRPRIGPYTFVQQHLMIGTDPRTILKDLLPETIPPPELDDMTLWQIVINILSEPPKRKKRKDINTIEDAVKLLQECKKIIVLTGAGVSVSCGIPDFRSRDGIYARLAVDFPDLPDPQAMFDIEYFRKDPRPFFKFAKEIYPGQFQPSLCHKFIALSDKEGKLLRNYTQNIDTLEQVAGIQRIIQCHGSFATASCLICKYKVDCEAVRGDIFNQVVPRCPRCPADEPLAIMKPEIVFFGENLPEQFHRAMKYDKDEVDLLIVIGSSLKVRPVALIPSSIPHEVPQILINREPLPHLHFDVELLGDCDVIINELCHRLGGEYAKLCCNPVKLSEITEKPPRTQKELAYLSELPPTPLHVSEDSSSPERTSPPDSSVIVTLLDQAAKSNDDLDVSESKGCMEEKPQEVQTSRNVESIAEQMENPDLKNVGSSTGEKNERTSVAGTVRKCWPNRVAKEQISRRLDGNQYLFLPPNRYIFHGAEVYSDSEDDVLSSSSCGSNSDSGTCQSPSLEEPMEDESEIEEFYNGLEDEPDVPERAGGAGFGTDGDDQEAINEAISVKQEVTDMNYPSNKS
Briefly: Inhibition of recombinant human C-terminal His6-tagged SIRT1 (Met1 to Ser747 residues) demyristoylase activity expressed in Escherichia coli at 1 uM using p53(Myr)-AMC as substrate measured after 3 hrs in presence of NAD+ and trypsin by fluorescence assay relative to control. In a few lines: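 SIRT1 at 14 nM final with 50 μM p53(Myr)-AMC and 500 μM NAD⁺ in Tris-HCl pH 8.0/NaCl/DTT/Triton buffer, 0.5% DMSO, 3 h at room temperature. Trypsin (100 nM final) plus nicotinamide (1 mM final) then added. Fluorescence Ex 355/Em 460 nm read every 5 min for 20 min at 37 °C. n = 3.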

Experiment [11] deals with T3, NAD-dependent protein deacetylase sirtuin-1 (Homo sapiens). In words: Inhibition of recombinant human C-terminal His6-tagged SIRT1 (Met1 to Ser747 residues) defatty-acylase activity expressed in Escherichia coli at 2 uM using SFP3 as substrate measured at 5 mins interval for 60 mins in presence of NAD+ by fluorescence assay relative to control.
Experiment [12] deals with T2, NAD-dependent protein deacetylase sirtuin-3, mitochondrial (Homo sapiens). Briefly: Inhibition of recombinant human SIRT3 (118 to 399 residues) defatty-acylase activity expressed in Escherichia coli at 2 uM using SFP3 as substrate measured at 5 mins interval for 60 mins in presence of NAD+ by fluorescence assay relative to control. In a few lines: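 SIRT3 at 60 nM final with 2.5 μM SFP3 and 500 μM NAD⁺ in Tris-HCl pH 8.0, 150 mM NaCl, 1 mM DTT, 0.05% Triton X-100. Final DMSO 0.2%, or 0.5% for AGK2/NAM. Fluorescence Ex 485/Em 535 nm every 5 min for 60 min at 37 °C. n = 3.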

The target in experiment [13] is T1, NAD-dependent protein deacetylase sirtuin-2 (Homo sapiens). In words: Inhibition of recombinant human SIRT2 defatty-acylase activity at 2 uM using SFP3 as substrate measured at 5 mins interval for 60 mins in presence of NAD+ by fluorescence assay relative to control.
The target is the same in experiment [14]. In words: Inhibition of recombinant human SIRT2 deacylation activity at 1 uM using Fluor de Lys Sirt2 as substrate measured at 5 mins interval for 30 mins in presence of NAD+ by fluorescence assay relative to control.

NAD-dependent protein deacylase sirtuin-6 (Homo sapiens), sequence (Q8N6T7 whole entry, the tested form may be a part): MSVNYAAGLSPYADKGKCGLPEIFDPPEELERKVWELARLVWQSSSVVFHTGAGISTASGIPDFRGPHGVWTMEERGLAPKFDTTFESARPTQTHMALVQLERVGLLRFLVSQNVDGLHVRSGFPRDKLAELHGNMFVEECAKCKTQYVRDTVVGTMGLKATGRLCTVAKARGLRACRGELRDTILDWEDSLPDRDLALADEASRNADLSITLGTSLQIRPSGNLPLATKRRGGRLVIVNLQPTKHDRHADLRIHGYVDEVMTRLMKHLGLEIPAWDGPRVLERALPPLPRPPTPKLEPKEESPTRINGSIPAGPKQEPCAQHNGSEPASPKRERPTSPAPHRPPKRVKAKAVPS

On to `O=C(Cc1ccc(/N=N/c2ccccc2)cc1)NCCCC[C@H](NC(=O)OCC1c2ccccc2-c2ccccc21)C(=O)O`, for which the inhibition entry in experiment [1] is “inactive”.

Turning to `CC[C@H](C)[C@H](NC(=O)[C@H](CCCNC(=N)N)NC(C)=O)C(=O)N[C@@H](CCCCNC(=O)Cc1ccc(/N=N/c2ccc(O)cc2)cc1)C(=O)N[C@@H](CCCNC(=N)N)C(=O)N[C@@H](Cc1ccc(O)cc1)C(N)=O` (Ac-RIK(X1)RY-NH2), the result in the experiment with HeLa was inactive. Moreover, the inhibition entry in [2] is “Dose-dependent effect”; in [4] it was “Dose-dependent effect”; in [5] it was 43%. The inhibition entry in [3] is “Active”.

In the case of `CC[C@H](C)[C@H](NC(=O)[C@H](CCCNC(=N)N)NC(C)=O)C(=O)N[C@@H](CCCCNC(=O)Cc1ccc(/N=N/c2ccc(N(C)C)cc2)cc1)C(=O)N[C@@H](CCCNC(=N)N)C(=O)N[C@@H](Cc1ccc(O)cc1)C(N)=O` (Ac-RIK(X4)RY-NH2), in [6], the TDI result is “Active”. For the same compound, the inhibition in [5] was found to be 40%.

For `CC[C@H](C)[C@H](NC(=O)[C@H](CCCNC(=N)N)NC(C)=O)C(=O)N[C@@H](CCCCNC(=O)CCc1ccc(/N=N/c2ccc(N(C)C)cc2)cc1)C(=O)N[C@@H](CCCNC(=N)N)C(=O)N[C@@H](Cc1ccc(O)cc1)C(N)=O` (Ac-RIK(X3)RY-NH2), the TDI result in experiment [7] was “inactive”. Further, the inhibition in experiment [8] amounted to 23%; in experiment [9] it was 11%; in experiment [10], 42%; in experiment [5] it was 13%.

For `CCCCCCCCCCCCCC(=S)NCCCC[C@H](NC(=O)[C@@H](NC(=O)[C@H](CCCNC(=N)N)NC(C)=O)[C@@H](C)CC)C(=O)N[C@@H](CCCNC(=N)N)C(=O)N[C@@H](Cc1ccc(O)cc1)C(N)=O` (Ac-RI[Lys(thiomyristoyl)]RY-NH2), the outcome in the experiment with HeLa was inactive. For the same compound, the inhibition entry in [2] and in experiment [4] was “Dose-dependent effect” throughout. Moreover, the inhibition entry in experiment [3] was “Active”.

In the case of `CC[C@H](C)[C@H](NC(=O)[C@H](CCCNC(=N)N)NC(C)=O)C(=O)N[C@@H](CCCCNC(=O)c1ccc(/N=N/c2ccc(N(C)C)cc2)cc1)C(=O)N[C@@H](CCCNC(=N)N)C(=O)N[C@@H](Cc1ccc(O)cc1)C(N)=O` (Ac-RIK(X2)RY-NH2), the TDI result in [7] is “inactive”. Besides, the inhibition worked out at 34% in experiment [9], 22% in experiment [11], 42% in [10] and 13% in experiment [5].

Turning to `CCCCCCCCCCCCCC(=O)NCCCC[C@H](NC(=O)OCc1ccccc1)C(=O)Nc1ccccc1`, the inhibition was 5.2% in [8]; 1.7% in experiment [9]; -2.3% in experiment [12]; -0.59% in [11]; 1.7% in experiment [10]; 2.8% in experiment [13]. Besides, the inhibition is -3.5% in experiment [5] and 42% in [14].
